Results: publication PMC12040810 (AMB Express, 2025)
≈ marks a conversion by molar mass, not a printed value. Where “and” joins values, the source holds several entries; their conditions need not be identical. Equal entries are not always repeated.

Assays:
human blood suspension = assay: Hemolytic assay, spectrophotometric, free hemoglobin at 540 nm; type: cell-based
L929 cell line = assay: Cell toxicity assay; type: cell-based
[1] = Biochemical analysis of serum AST and ALT; type: in vivo, BALB/c mice; conditions: for level of AST: serum, after treatment, P = 0.072
Procedure, shortened: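 Female BALB/c mice (about 20 g, 6–7 weeks), 5 per group, were infected subcutaneously at the tail base with L. major promastigotes and then given topical ointment treatments. After 28 days, serum was drawn and AST and ALT were measured with a commercial kit. The manufacturer's normal ranges were ALT 75–90 IU/l and AST 125–155 IU/l.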

L. major promastigotes = assay: In vitro anti-promastigote activity, viability by eosin 0.1% vital stain; type: cell-based; conditions: Leishmania major, 48 h
Procedure, shortened: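 L. major promastigotes (strain MRHO/IR/75/ER) were kept in RPMI 1640 (pH 7.4) with 20% FBS, 25 mM HEPES and penicillin/streptomycin at 24 °C, passaged every 3 days. Log-phase cells (100 µl at 1 × 10^6/ml) received 100 µl of test compound solution; PBS was the negative control. Plates were held at 26 °C.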

L. major = assay: In vivo anti-leishmanial effects, lesion size after topical ointment treatment; parameters: species or system BALB/c mice; conditions: group receiving amphotericin B
Procedure, shortened: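 Female BALB/c mice (about 20 g, 6–7 weeks), 5 per group, were injected subcutaneously at the tail base with 1.5 × 10^6 stationary-phase L. major promastigotes. Nodules and ulcers formed by day 21, and lesion amastigotes were confirmed by microscopy at 1000×. Topical ointments were given over 28 days, with vehicle ointment or PBS as controls. Lesion diameter was measured weekly with a dial micrometer before and after treatment.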

[2] = 12 h, composition as in the label, concentration of controls not given
[3] = 24 h, composition as in the label, concentration of controls not given
[4] = 48 h, composition as in the label, concentration of controls not given
[5] = 6 h, composition as in the label, concentration of controls not given

Triton X100
Hemolytic activity (%) ± SD (human blood suspension; [2]): 90.1 ± 4.5%
Hemolytic activity (%) ± SD (human blood suspension; [3]): 99.4 ± 0.5%
Hemolytic activity (%) ± SD (human blood suspension; [4]): 100 ± 0.0%
Cytotoxic activity (%) ± SD (L929 cell line; [5]): 0.14±-0.002%
Cytotoxic activity (%) ± SD (L929 cell line; [2]): 0.11 ± 0.02%
Cytotoxic activity (%) ± SD (L929 cell line; [3]): 0.11 ± 0.006%

CNC[C@H](O)[C@@H](O)[C@H](O)[C@H](O)CO.[O]=[Sb](=[O])[OH] [Glucantime]
level of AST [1]: higher compared to the other treatment groups
Hemolytic activity (%) ± SD (human blood suspension; [2]): 15.6 ± 0.5%
Hemolytic activity (%) ± SD (human blood suspension; [3]): 18.6 ± 0.6%
Hemolytic activity (%) ± SD (human blood suspension; [4]): 20.3 ± 0.8%
Cytotoxic activity (%) ± SD (L929 cell line; [5]): 0.43 ± 0.002%
Cytotoxic activity (%) ± SD (L929 cell line; [2]): 0.38 ± 0.01%
Cytotoxic activity (%) ± SD (L929 cell line; [3]): 0.35 ± 0.02%

C[C@@H]1[C@H](O)[C@@H](C)/C=C/C=C/C=C/C=C/C=C/C=C/C=C/[C@H](O[C@@H]2O[C@H](C)[C@@H](O)[C@H](N)[C@@H]2O)C[C@@H]2O[C@](O)(C[C@@H](O)C[C@@H](O)[C@H](O)CC[C@@H](O)C[C@@H](O)CC(=O)O[C@H]1C)C[C@H](O)[C@H]2C(=O)O [Amphotericin B]
IC50 (L. major promastigotes): 256 µg/mL (≈ 277 µM)
wound size after 28 days (L. major; after 28 days of treatment): 1.59 mm
wound size before treatment (L. major; before treatment): 15.71 mm
toxicity judged by AST and ALT ([1]; blood samples after 28 days, in words): highest drug toxicity
level of AST [1]: higher compared to the other treatment groups
Hemolytic activity (%) ± SD (human blood suspension; 12 h, amphotericin B 500 µg/ml): 13.9% and 13.9 ± 0.4%
Hemolytic activity (%) ± SD (human blood suspension; 24 h, amphotericin B 500 µg/ml): 17.9% and 17.9 ± 0.9%
Hemolytic activity (%) ± SD (human blood suspension; 48 h, amphotericin B 500 µg/ml): 18.4% and 18.4 ± 0.9%
Cytotoxic activity (%) ± SD (L929 cell line; 6 h, amphotericin B 500 µg/ml): 0.43 ± 0.03%
Cytotoxic activity (%) ± SD (L929 cell line; 12 h, amphotericin B 500 µg/ml): 0.41 ± 0.07%
Cytotoxic activity (%) ± SD (L929 cell line; 24 h, amphotericin B 500 µg/ml): 0.41 ± 0.04%
toxicity in the MTT assay (L929 cell line; in words, chitosan at 10, 50, and 100 mg/ml): significantly lower than those of cisplatin
